Key:
Type in all cases: functional
[1] = tested on: Mycolicibacterium smegmatis; assay: Antibacterial activity against Mycobacterium smegmatis MC2 155 ATCC 700084 assessed as colony forming units at 100 ug/ml measured after 6 hrs by serial dilution method (reference value: 70 +/- 1.73 10^3CFU)
Outline: (§1)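 Bacteria were exposed to test compound over a range of µg/ml concentrations. Viable bacteria were counted by colony forming unit (CFU) assay at set time points (6 h and 24 h for M. smegmatis and S. aureus strains), and untreated bacteria served as the control. Percentage of population killed was calculated relative to the untreated control. Values are means ± S.D of three independent trials.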

Pseudomonas aeruginosa [2] = assay: Bactericidal activity against Pseudomonas aeruginosa PAO1 ATCC 15692 at 50 ug/ml measured after 1 hr by serial dilution method relative to control
Pseudomonas aeruginosa [3] = assay: Bactericidal activity against Pseudomonas aeruginosa PAO1 ATCC 15692 at 50 ug/ml measured after 3 hrs by serial dilution method relative to control
[4] = tested on: Mycolicibacterium smegmatis; assay: Antibacterial activity against Mycobacterium smegmatis MC2 155 ATCC 700084 assessed as colony forming units at 1 ug/ml measured after 6 hrs by serial dilution method (reference value: 70 +/- 1.73 10^3CFU); outline: as §1
[5] = tested on: Mycolicibacterium smegmatis; assay: Antibacterial activity against Mycobacterium smegmatis MC2 155 ATCC 700084 assessed as colony forming units at 500 ug/ml measured after 6 hrs by serial dilution method (reference value: 70 +/- 1.73 10^3CFU); outline: as §1
Staphylococcus aureus [6] = assay: Bactericidal activity against Staphylococcus aureus ATCC 25923 at 100 ug/ml measured after 24 hrs by serial dilution method relative to control
Staphylococcus aureus [7] = assay: Antibacterial activity against methicillin-resistant Staphylococcus aureus ATCC 43300 assessed as colony forming units at 50 ug/ml measured after 6 hrs by serial dilution method (reference value: 64.33 +/- 3.51 10^6CFU); outline: as §1
Staphylococcus aureus [8] = assay: Bactericidal activity against Staphylococcus aureus ATCC 25923 at 100 ug/ml measured after 6 hrs by serial dilution method relative to control
Staphylococcus aureus [9] = assay: Bactericidal activity against methicillin-resistant Staphylococcus aureus ATCC 43300 at >100 ug/ml measured after 6 and 24 hrs by serial dilution method relative to control; outline: as §1
Pseudomonas aeruginosa [10] = assay: Bactericidal activity against Pseudomonas aeruginosa PAO1 ATCC 15692 at 50 to 100 ug/ml measured after 3 hrs by serial dilution method relative to control
Staphylococcus aureus [11] = assay: Antibacterial activity against methicillin-resistant Staphylococcus aureus ATCC 43300 assessed as colony forming units at 200 ug/ml measured after 6 hrs by serial dilution method (reference value: 64.33 +/- 3.51 10^6CFU); outline: as §1
Pseudomonas aeruginosa [12] = assay: Bactericidal activity against Pseudomonas aeruginosa PAO1 ATCC 15692 at 10 to 50 ug/ml measured after 1 hrs by serial dilution method relative to control
Staphylococcus aureus [13] = assay: Bactericidal activity against Staphylococcus aureus ATCC 25923 at 1 to 10 ug/ml measured after 6 hrs by serial dilution method relative to control
Staphylococcus aureus [14] = assay: Bactericidal activity against Staphylococcus aureus ATCC 25923 at 200 ug/ml measured after 6 hrs by serial dilution method relative to control

Row | Structure (SMILES) | Activity [1] | Activity (Pseudomonas aeruginosa [2]) | Activity (Pseudomonas aeruginosa [3]) | Activity [4] | Activity [5] | Activity (Staphylococcus aureus [6]) | Activity (Staphylococcus aureus [7]) | Activity (Staphylococcus aureus [8]) | Activity (Staphylococcus aureus [9]) | Activity (Pseudomonas aeruginosa [10]) | Activity (Staphylococcus aureus [11]) | Activity (Pseudomonas aeruginosa [12]) | Activity (Staphylococcus aureus [13]) | Activity (Staphylococcus aureus [14])
1 | O=C(/C=C/c1ccc(O)c(O)c1)Nc1ccccc1Nc1ccccc1 | 24.66 ×10³ CFU | 58.9% | 62.1% | 52.33 ×10³ CFU | 0 ×10³ CFU | 84.9% | 30.33 ×10⁶ CFU | 92.3% | 100% | – | – | – | – | –
2 | Cc1ccc(O)c(NC(=O)/C=C/c2ccc(O)c(O)c2)c1 | 14.33 ×10³ CFU | – | – | 65.66 ×10³ CFU | 0 ×10³ CFU | – | 27.33 ×10⁶ CFU | – | 100% | 50% | 6.66 ×10⁶ CFU | 50% | 60.9% | 93.8%

Reference: ChEMBL document CHEMBL3868627, “Radical scavenging and antibacterial activity of caffemides against gram positive, gram negative and clinical drug resistance bacteria” (Bioorg Med Chem Lett, 2016)
